HKDC1 activator: activators of human hexokinase HKDC1 | recombinant HKDC1, G6PDH/diaphorase resazurin fluorescence; active compounds read low | 340,000 compounds, 0.056% hits | Q2TB90 | activity change, negative = activation, % at 20 µM | AID 493187;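 active = activation of 40% or more at 20 µM, a change of -40% or lower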
Target sequence (Q2TB90 whole entry, looked up): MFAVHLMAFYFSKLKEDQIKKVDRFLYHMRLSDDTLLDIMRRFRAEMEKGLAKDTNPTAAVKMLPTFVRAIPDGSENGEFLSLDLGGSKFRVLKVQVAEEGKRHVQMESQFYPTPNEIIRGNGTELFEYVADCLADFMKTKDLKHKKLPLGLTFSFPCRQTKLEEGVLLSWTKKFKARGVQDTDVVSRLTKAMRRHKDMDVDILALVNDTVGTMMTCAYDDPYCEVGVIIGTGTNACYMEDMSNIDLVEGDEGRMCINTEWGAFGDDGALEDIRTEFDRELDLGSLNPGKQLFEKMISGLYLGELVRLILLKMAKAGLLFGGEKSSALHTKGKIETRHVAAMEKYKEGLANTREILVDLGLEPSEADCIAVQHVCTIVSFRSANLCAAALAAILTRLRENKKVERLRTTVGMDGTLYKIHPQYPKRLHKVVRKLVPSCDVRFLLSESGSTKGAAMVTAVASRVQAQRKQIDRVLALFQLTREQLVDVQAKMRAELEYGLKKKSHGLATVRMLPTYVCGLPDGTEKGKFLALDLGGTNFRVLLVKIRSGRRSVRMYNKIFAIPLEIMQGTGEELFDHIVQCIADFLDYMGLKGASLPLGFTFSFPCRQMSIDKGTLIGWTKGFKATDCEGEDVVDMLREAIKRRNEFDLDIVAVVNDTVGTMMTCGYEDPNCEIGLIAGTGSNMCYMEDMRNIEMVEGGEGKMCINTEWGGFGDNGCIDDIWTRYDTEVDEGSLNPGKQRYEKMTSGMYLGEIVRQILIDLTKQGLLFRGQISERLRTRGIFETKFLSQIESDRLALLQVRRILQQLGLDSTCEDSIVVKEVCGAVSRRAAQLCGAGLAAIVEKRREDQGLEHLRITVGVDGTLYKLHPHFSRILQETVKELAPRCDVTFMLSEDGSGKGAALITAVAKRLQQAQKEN
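Signal: coupled resazurin-to-resorufin fluorescence, Ex 525/Em 613 nm. Test system: in-house human HKDC1 enzyme, G6PDH and diaphorase coupling enzymes. Quantity: HKDC1 5 µg/mL. Timing: 90 min reaction at room temperature, dark.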
* marks the source's active call; other numbers are inactive results. The list is a sample of the results.

SMILES	HKDC1 activator
O=C(N/N=C/c1ccccc1OC(=O)c1ccc2c(c1)OCO2)c1ccccc1	-48.1*
CC(=NNc1nc2ccccc2o1)c1cc2ccccc2cn1	-47.7*
NC(=S)N=Nc1c(O)cc(O)c2[nH]c(=O)ccc12	35.2
Cc1ccccc1N=C1NN=C(c2ccccc2F)CS1	-46.8*
O=C(CN1C(=O)/C(=C2\SC(=S)N(CCS(=O)(=O)O)C2=O)c2ccccc21)Nc1cccc(Br)c1	58.4
O=S(=O)(O)c1cc(O)c2ccc(Nc3ccccc3)cc2c1	49.9
CCOC(=O)Cn1c2ccc(F)cc2c2nc(C)sc21	-62.2*
Cc1cccc(N=C2NN=C(c3ccc4c(c3)OCCO4)CS2)c1	-61.7*
CCOC(=O)c1ccc(NC(=O)CSc2n[nH]c(-c3ccncc3)n2)cc1	39.6
CCCc1nc2oc3c(OC)ncnc3c2c2c1COC(C)(C)C2	36.5
CC1C/C(=C\c2cccnc2)C(=O)/C(=C/c2cccnc2)C1 (configuration not stated)	40.1
CCOC(=O)C1=C(Cc2ccc(F)cc2)C(=O)c2ccccc2C1=O	72.7
COc1cc(/C=C2\SC(=O)N(c3ccc(Cl)cc3)C2=O)cc([N+](=O)[O-])c1O	44.4
NS(=O)(=O)c1ccc(N=Nc2c(=O)[nH]n3c(=O)c4c([nH]c23)CCCC4)cc1	39.6
COc1ccc(N=C2C(=S)N(c3ccc(OC)cc3)C(=NS(=O)(=O)c3ccccc3)N2c2ccccc2)cc1	-68.5*
CNc1sc(C(=O)c2ccc(F)cc2)c(N)c1-c1nc2ccccc2s1	-44.7*
Cc1ccc(S(=O)(=O)N(C(=O)c2ccncc2)c2ccc(OC(=O)c3ccncc3)c3ccccc23)c(C)c1	38.2
CCC(c1ccccc1)C(CC)c1cc(O)c(O)c(O)c1 (configuration not stated)	42.4
COc1ccc(CN2C(=O)c3cccnc3C2Nc2cc(Cl)ccc2OC)cc1 (configuration not stated)	51.7
CCCc1nc2oc3c(NCCOCCO)ncnc3c2c2c1COC(C)(C)C2	38.8
CC(C)CNC(=O)COC(=O)CNC(=O)c1cc(Cl)cc([N+](=O)[O-])c1	-51.8*
O=C1C=C(c2c(O)ccc3ccccc23)c2ccccc2C1=O	93.3
CC(C)(C)c1ccc(-c2csc(NNC3=NCCCCC3)n2)cc1	-61.2*
CCOC(=O)C1=C(Cc2ccc(OC)cc2)C(=O)c2ccccc2C1=O	71.4
O=C(Nc1ccc2nc(-c3ccco3)c(-c3ccco3)nc2c1)NC1CC1	50.2
SMILES	HKDC1 activator
CCOC(=O)c1cc2c(=Cc3ccc(N(C)C)cc3)c3ccccc3n2[n+]1C	36.9
O=C1C(=C(I)I)c2ccccc2-c2ccccc21	60.7
O=C(O)C(Cc1ccccc1)N1C(=O)/C(=C/C=C/c2ccco2)SC1=S (configuration not stated)	37.0
CCOc1ccc(N)c(SSc2cc(OCC)ccc2N)c1	-41.9*
CC(=O)C1=C(c2ccc(Br)cc2)C(=O)c2ccccc2C1=O	82.7
Cc1nc2c(c(=O)c3ccccc3n2C)c(=O)n1-c1ccc(F)cc1	51.4
Cc1cc(C)n(-c2ccc(NC(=O)C3CCN(Cc4cc(C)c(C)o4)CC3)cc2)n1	41.0
COc1ccccc1N(CC(=O)N/N=C/c1c(O)ccc2ccccc12)S(C)(=O)=O	-40.2*
O=S(=O)(/N=C/c1c(O)ccc2ccccc12)c1ccccc1	44.2
COc1ccc(-c2cc(C(=O)NNC(=S)NC(=O)c3c(-c4ccccc4)noc3C)[nH]n2)cc1	-45.7*
COC(=O)c1ccc(NC(=O)CSc2n[nH]c(-c3ccncc3)n2)cc1	36.3
O=C1NN(c2ccc(F)c(Cl)c2)C(=O)/C1=C\c1cccc(OC(=O)c2cccs2)c1	43.7
O=C(CCl)N(c1ccc(Cl)cc1)c1c[nH]c2ccccc12	40.8
CCc1nn2c(=O)cc(COc3ccc(/C=C4\C(=N)N5N=C(C)SC5=NC4=O)cc3)nc2s1	58.2
Cc1cc(O)c(C=O)c2c1C(=O)Oc1c(CO)c(O)c3c(c1O2)C(O)OC3=O (configuration not stated)	36.8
Cc1ccccc1C(=O)Nc1ccc2c(C#N)c3nc4ccccc4nc3n2c1	37.1
Cc1ccc(/C=C/C(=O)c2ccc([N+](=O)[O-])o2)cc1	46.0
N#C/C(C(N)=O)=c1/ccc2c(c1)N1C3=C(CCCC3)CC3CCCCC31N=2 (configuration not stated)	51.5
CCCN(CCC)C(=S)NC(=O)c1ccc(-c2ccccc2)cc1	-47.6*
Cc1oc2c(c1C(=O)c1ccccc1)C(=O)C(=O)c1ccccc1-2	42.2
CC(C)(C)c1nnc(N/N=C/c2cc(Br)ccc2O)n(N)c1=O	-43.2*
O=C(c1c[nH]c(C(=O)C(Cl)(Cl)Cl)c1)c1ccccc1F	37.4
CCN(CC)c1ccc(C(=C2C=CC(=[N+](CC)CC)C=C2)c2ccc(N(CC)CC)cc2)cc1	53.7
COc1ccc(S(=O)(=O)Nc2ccc(O)c3ccccc23)cc1	45.7
O=C(/C=C/c1cccs1)Nc1scc(-c2ccccc2)c1C(=O)O	81.2
Cc1ccccc1OCCCN1C(=O)C(=O)c2cccc(C)c21	36.8
Cc1cc2cc(CCNC(=O)c3ccc(S(=O)(=O)N4CCCC4)cc3)c(=O)[nH]c2cc1C	41.4
O=C1C(C2=C(O)c3ccccc3C2=O)=Nc2ccccc21	-242.4*
